Legend:
[1] = Cytotoxicity against human Raji cells assessed as cell viability at 10^-6 M; assay type: cell-based; conditions: read-out: Activity
Mus musculus = species: Mus musculus; test: Toxicity in ICR mouse assessed as development of tumors at 8.5 nmol treated twice a week from week 1 to week 20; assay type: organism-based; conditions: in vivo
How it was run: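 Mouse skin two-stage carcinogenesis: initiation by a single application of 390 nmol DMBA. From one week later, 8.5 nmol test compound was applied twice weekly from week 1 to week 20. The control group received DMBA then 1.7 nmol TPA twice weekly. Tumor development was monitored over time.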

[2] = Cytotoxicity against human Raji cells assessed as cell viability at 10^-7 M; assay type: cell-based; conditions: read-out: Activity
Human gammaherpesvirus 4 [3] = test: Induction of EBV-early antigen expressed in human Raji cells at 10^-6 M after 48 hrs by immunofluorescence assay relative to control; assay type: organism-based; conditions: human gammaherpesvirus 4, raji, 1 µM
How it was run: (§1)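 Raji B-lymphoblastoid cells (5 × 10^5/mL) in RPMI 1640 with 10% FBS, with 4 mM sodium n-butyrate as synergist and test compound at 10^-7 or 10^-6 M (final DMSO 0.4%). Incubated 48 h at 37 °C under 5% CO2. Smears were stained by indirect immunofluorescence using NPC patient serum and FITC anti-human IgG. At least 500 cells counted; % EA-positive recorded; n = 3, SEM.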

Human gammaherpesvirus 4 [4] = test: Induction of EBV-early antigen expressed in human Raji cells at 10^-7 M after 48 hrs by immunofluorescence assay relative to control; assay type: organism-based; conditions: human gammaherpesvirus 4, raji, 0.1 µM; how it was run: as §1
PC-3 = test: Growth inhibition of human PC3 cells after 48 hrs by sulforhodamine B assay; assay type: functional; conditions: PC-3, 48 h
How it was run: (§2)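 Yamori 39-line human cancer panel, NCI method with modifications. Cells plated in RPMI 1640 plus 5% FBS, attached overnight, then exposed 48 h to compound at 10^-8, 10^-7, 10^-6, 10^-5 and 10^-4 M. Sulforhodamine B staining read at 525 nm; % growth = 100[(T−T0)/(C−T0)] from duplicate-point averages, with T0 the time-zero absorbance. GI50 is the concentration giving 50.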

DU-145 = test: Growth inhibition of human DU145 cells after 48 hrs by sulforhodamine B assay; assay type: functional; conditions: DU-145, 48 h; how it was run: as §2
MKN-74 = test: Growth inhibition of human MKN74 cells after 48 hrs by sulforhodamine B assay; assay type: functional; conditions: MKN-74, 48 h; how it was run: as §2
MKN-28 = test: Growth inhibition of human MKN28 cells after 48 hrs by sulforhodamine B assay; assay type: functional; conditions: MKN-28, 48 h; how it was run: as §2
MKN-45 = test: Growth inhibition of human MKN45 cells after 48 hrs by sulforhodamine B assay; assay type: functional; conditions: MKN-45, 48 h; how it was run: as §2
MKN-7 = test: Growth inhibition of human MKN7 cells after 48 hrs by sulforhodamine B assay; assay type: functional; conditions: MKN-7, 48 h; how it was run: as §2
St-4 = test: Growth inhibition of human St-4 cells after 48 hrs by sulforhodamine B assay; assay type: functional; conditions: St-4, 48 h; how it was run: as §2
[5] = Growth inhibition of human MKN1 cells after 48 hrs by sulforhodamine B assay; assay type: functional; conditions: MKN-1, 48 h; how it was run: as §2
[6] = Growth inhibition of human RXF631L cells after 48 hrs by sulforhodamine B assay; assay type: functional; conditions: RXF 631, 48 h; how it was run: as §2
ACHN = test: Growth inhibition of human ACHN cells after 48 hrs by sulforhodamine B assay; assay type: functional; how it was run: as §2
OVCAR-8 = test: Growth inhibition of human OVCAR8 cells after 48 hrs by sulforhodamine B assay; assay type: functional; conditions: OVCAR-8, 48 h; how it was run: as §2
SK-OV-3 = test: Growth inhibition of human SKOV3 cells after 48 hrs by sulforhodamine B assay; assay type: functional; conditions: SK-OV-3, 48 h; how it was run: as §2
OVCAR-5 = test: Growth inhibition of human OVCAR5 cells after 48 hrs by sulforhodamine B assay; assay type: functional; conditions: OVCAR-5, 48 h; how it was run: as §2
OVCAR-3 = test: Growth inhibition of human OVCAR3 cells after 48 hrs by sulforhodamine B assay; assay type: functional; conditions: OVCAR-3, 48 h; how it was run: as §2
OVCAR-4 = test: Growth inhibition of human OVCAR4 cells after 48 hrs by sulforhodamine B assay; assay type: functional; conditions: OVCAR-4, 48 h; how it was run: as §2
DMS-114 = test: Growth inhibition of human DMS114 cells after 48 hrs by sulforhodamine B assay; assay type: functional; conditions: DMS-114, 48 h; how it was run: as §2
LOX IMVI = test: Growth inhibition of human LOXIMVI cells after 48 hrs by sulforhodamine B assay; assay type: functional; how it was run: as §2
A549 = test: Growth inhibition of human A549 cells after 48 hrs by sulforhodamine B assay; assay type: functional; conditions: A549, 48 h; how it was run: as §2
DMS-273 = test: Growth inhibition of human DMS273 cells after 48 hrs by sulforhodamine B assay; assay type: functional; conditions: DMS-273, 48 h; how it was run: as §2
NCI-H460 = test: Growth inhibition of human NCI-H460 cells after 48 hrs by sulforhodamine B assay; assay type: functional; conditions: NCI-H460, 48 h; how it was run: as §2
NCI-H226 = test: Growth inhibition of human NCI-H226 cells after 48 hrs by sulforhodamine B assay; assay type: functional; conditions: NCI-H226, 48 h; how it was run: as §2
NCI-H522 = test: Growth inhibition of human NCI-H522 cells after 48 hrs by sulforhodamine B assay; assay type: functional; conditions: NCI-H522, 48 h; how it was run: as §2
HCT-116 = test: Growth inhibition of human HCT116 cells after 48 hrs by sulforhodamine B assay; assay type: functional; conditions: HCT-116, 48 h; how it was run: as §2
NCI-H23 = test: Growth inhibition of human NCI-H23 cells after 48 hrs by sulforhodamine B assay; assay type: functional; conditions: NCI-H23, 48 h; how it was run: as §2
HCT-15 = test: Growth inhibition of human HCT15 cells after 48 hrs by sulforhodamine B assay; assay type: functional; conditions: HCT-15, 48 h; how it was run: as §2
KM12 = test: Growth inhibition of human KM12 cells after 48 hrs by sulforhodamine B assay; assay type: functional; conditions: KM12, 48 h; how it was run: as §2
HT-29 = test: Growth inhibition of human HT-29 cells after 48 hrs by sulforhodamine B assay; assay type: functional; conditions: HT-29, 48 h; how it was run: as §2
SNB-78 = test: Growth inhibition of human SNB78 cells after 48 hrs by sulforhodamine B assay; assay type: functional; conditions: SNB-78, 48 h; how it was run: as §2
[7] = Growth inhibition of human HCC2998 cells after 48 hrs by sulforhodamine B assay; assay type: functional; conditions: HCC 2998, 48 h; how it was run: as §2
SF-539 = test: Growth inhibition of human SF539 cells after 48 hrs by sulforhodamine B assay; assay type: functional; conditions: SF-539, 48 h; how it was run: as §2
SNB-75 = test: Growth inhibition of human SNB75 cells after 48 hrs by sulforhodamine B assay; assay type: functional; conditions: SNB-75, 48 h; how it was run: as §2
SF-295 = test: Growth inhibition of human SF295 cells after 48 hrs by sulforhodamine B assay; assay type: functional; conditions: SF-295, 48 h; how it was run: as §2
U-251 = test: Growth inhibition of human U251 cells after 48 hrs by sulforhodamine B assay; assay type: functional; conditions: U-251, 48 h; how it was run: as §2
SF-268 = test: Growth inhibition of human SF268 cells after 48 hrs by sulforhodamine B assay; assay type: functional; conditions: SF-268, 48 h; how it was run: as §2
MCF7 = test: Growth inhibition of human MCF7 cells after 48 hrs by sulforhodamine B assay; assay type: functional; conditions: MCF7, 48 h; how it was run: as §2
MDA-MB-231 = test: Growth inhibition of human MDA-MB-231 cells after 48 hrs by sulforhodamine B assay; assay type: functional; conditions: MDA-MB-231, 48 h; how it was run: as §2
[8] = Growth inhibition of human BSY1 cells after 48 hrs by sulforhodamine B assay; assay type: functional; conditions: BSY-1, 48 h; how it was run: as §2
[9] = Growth inhibition of human HBC5 cells after 48 hrs by sulforhodamine B assay; assay type: functional; conditions: HBC5, 48 h; how it was run: as §2
[10] = Growth inhibition of human HBC4 cells after 48 hrs by sulforhodamine B assay; assay type: functional; conditions: HBC4, 48 h; how it was run: as §2
[11] = Octanol-water partition coefficient, log P of the compound by HPLC analysis; assay type: physicochemical
How it was run: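 log P was estimated from HPLC retention, with column dead time measured using unretained formamide.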

[12] = target: T1, Protein kinase C delta type (Homo sapiens, UniProt Q05655); test: Inhibition of [3H]PDBu binding to PKCdelta-C1A domain peptide (unknown origin)
How it was run: (§3)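 Competitive [3H]PDBu binding used 14 or 40 nM PKCδ C1 peptide and 20 nM [3H]PDBu (19.6 Ci/mmol), in 50 mM Tris-maleate (pH 7.4 at 4 °C) with 50 µg/mL phosphatidylserine, 3 mg/mL bovine γ-globulin and varied inhibitor concentrations. IC50 was taken as 50% inhibition of specific binding. Ki was derived by the Sharkey–Blumberg method.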

[13] = target: T1, Protein kinase C delta type; test: Inhibition of [3H]PDBu binding to PKCdelta-C1B domain peptide (unknown origin); how it was run: as §3

T1 sequence (Q05655 whole entry, the tested form may be a part): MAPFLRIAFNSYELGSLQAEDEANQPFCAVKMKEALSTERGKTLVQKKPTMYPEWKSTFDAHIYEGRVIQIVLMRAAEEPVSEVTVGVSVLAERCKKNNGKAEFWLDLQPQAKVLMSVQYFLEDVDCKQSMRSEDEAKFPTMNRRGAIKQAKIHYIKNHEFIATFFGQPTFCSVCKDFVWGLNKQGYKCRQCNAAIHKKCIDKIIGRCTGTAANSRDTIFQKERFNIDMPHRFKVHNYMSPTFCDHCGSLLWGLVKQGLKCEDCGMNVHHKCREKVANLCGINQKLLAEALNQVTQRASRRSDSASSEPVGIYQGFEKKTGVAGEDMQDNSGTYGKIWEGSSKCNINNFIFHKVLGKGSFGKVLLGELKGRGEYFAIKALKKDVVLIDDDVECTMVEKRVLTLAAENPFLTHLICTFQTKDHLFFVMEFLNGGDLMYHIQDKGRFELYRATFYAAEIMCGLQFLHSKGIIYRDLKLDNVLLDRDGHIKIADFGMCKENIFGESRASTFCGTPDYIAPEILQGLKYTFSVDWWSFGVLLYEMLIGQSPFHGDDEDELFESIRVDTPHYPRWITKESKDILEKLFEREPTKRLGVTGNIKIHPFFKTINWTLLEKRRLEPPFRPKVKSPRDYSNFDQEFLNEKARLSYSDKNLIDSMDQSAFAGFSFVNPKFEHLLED

Structure (SMILES): CC1(C)CC[C@@H]2CC(=O)O[C@@H](CO)CC(=O)O[C@@H]3C[C@@H](CCCCc4cc(O)ccc4Br)O[C@@]1(C3)O2
- viability at 1 µM [1]: 40%
- Activity (Mus musculus): Non-toxic
- viability at 0.1 µM [2]: 50%
- Activity (Human gammaherpesvirus 4 [3]): 1.9%
- Activity (Human gammaherpesvirus 4 [4]): 1.8%
- GI50 (PC-3): 2950 nM
- GI50 (DU-145): 11.5 µM
- GI50 (MKN-74): 13.8 µM
- GI50 (MKN-28): 12 µM
- GI50 (MKN-45): 1820 nM
- GI50 (MKN-7): 6.92 µM
- GI50 (St-4): 955 nM
- GI50 [5]: 11.7 µM
- GI50 [6]: 16.2 µM
- GI50 (ACHN): 5.13 µM
- GI50 (OVCAR-8): 16.2 µM
- GI50 (SK-OV-3): 15.5 µM
- GI50 (OVCAR-5): 7.76 µM
- GI50 (OVCAR-3): 13.5 µM
- GI50 (OVCAR-4): 14.5 µM
- GI50 (DMS-114): 12.6 µM
- GI50 (LOX IMVI): 794 nM
- GI50 (A549): 5.01 µM
- GI50 (DMS-273): 11.7 µM
- GI50 (NCI-H460): 1660 nM
- GI50 (NCI-H226): 11.7 µM
- GI50 (NCI-H522): 13.5 µM
- GI50 (HCT-116): 10.7 µM
- GI50 (NCI-H23): 11.5 µM
- GI50 (HCT-15): 15.5 µM
- GI50 (KM12): 4.27 µM
- GI50 (HT-29): 13.2 µM
- GI50 (SNB-78): 15.5 µM
- GI50 [7]: 794 nM
- GI50 (SF-539): 11 µM
- GI50 (SNB-75): 12.3 µM
- GI50 (SF-295): 5.5 µM
- GI50 (U-251): 12.6 µM
- GI50 (SF-268): 12.6 µM
- GI50 (MCF7): 18.2 µM
- GI50 (MDA-MB-231): 468 nM
- GI50 [8]: 2630 nM
- GI50 [9]: 15.8 µM
- GI50 [10]: 97.7 nM
- logP [11]: 4
- Ki [12]: 66 nM
- Ki [13]: 3.5 nM

— ChEMBL document CHEMBL2380295, “Structure-activity studies on the side chain of a simplified analog of aplysiatoxin (aplog-1) with anti-proliferative activity” (Bioorg Med Chem, 2013)
